ChEMBL document CHEMBL5724801, “EUbOPEN Chemogenomics Library - Multiplex” (2024)
Where “and” joins values, the source holds several entries; their conditions need not be identical. Equal values may be shown once.

How the values were obtained:
U2OS = assay: Multiplex assay against U2OS; assay type: toxicity, cell-based; conditions: human
Summary of the method: (§1)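 With compound added, live cells were imaged on a CQ1 microscope at 37°C and 5% CO2; staining with Hoechst33342, BioTracker Green Microtubule Cytoskeleton Dye, MitoTracker Red and Annexin V Alexa Fluor 680 had been done at seeding. The CellPathfinder machine-learning gating scheme split cells into Hoechst high-intensity objects or normal cells, normal cells into healthy, pyknosed or fragmented nuclei, and pyknosed cells into mitotic or apoptotic. The tubulin, mitochondrial-mass and membrane-permeability phenotypes are per cents of healthy-nucleus cells.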

HEK-293T = assay: Multiplex assay against HEK293T; assay type: toxicity, cell-based; conditions: human; summary of the method: as §1
[1] = 24 h, 1 µM, compound concentration 1 uM
[2] = 24 h, 10 µM, compound concentration 10 uM
[3] = 48 h, 1 µM, compound concentration 1 uM
[4] = 48 h, 10 µM, compound concentration 10 uM
[5] = 12 h, 1 µM, compound concentration 1 uM
[6] = 12 h, 10 µM, compound concentration 10 uM

Which results are given for `Cc1cc(O)c(-c2ccc([C@@H](C)CN(C)C)cc2)c2c1[nH]c(=O)c1sccc12`?
Population Hoechst High Intensity Objects (%) (U2OS; [1]): 8% and 6% and 0.34% and 0%; Population Normal (%) (U2OS; [1]): 91% and 93% and 99.66% and 100%; Population Tubulin-Different-Phenotype (%) (U2OS; [1]): 19% and 12% and 11.11% and 17.07%; Population Apoptotic (%) (U2OS; [2]): 81% and 82% and 58.37% and 68.63%; Population Healthy Nuclei (%) (U2OS; [2]): 31% [middle of 4 runs]; Population Hoechst High Intensity Objects (%) (U2OS; [2]): 9% [middle of 4 runs]; Population Membrane Permeable-Phenotype (%) (U2OS; [2]): 16% [middle of 4 runs]; Population Mitochondria Different-Phenotype (%) (U2OS; [2]): 70% [middle of 4 runs]; Population Mitotic Cells (%) (U2OS; [2]): 31.37% [middle of 4 runs]; Population Normal (%) (U2OS; [2]): 90% and 87% and 99.35% and 100%; Population Pyknosed Nuclei (%) (U2OS; [2]): 67.86% [middle of 4 runs]; Population Tubulin-Different-Phenotype (%) (U2OS; [2]): 64.47% [middle of 4 runs]; Total Cell Count (U2OS; [2]): 210 [middle of 4 runs]; Population Apoptotic (%) (U2OS; [3]): 96% and 100% and 72.95% and 83.47%; Population Healthy Nuclei (%) (U2OS; [3]): 18% [middle of 4 runs]; Population Normal (%) (U2OS; [3]): 82% and 84% and 99.63% and 98.84%; Population Tubulin-Different-Phenotype (%) (U2OS; [3]): 25% and 50% and 28.57%; Total Cell Count (U2OS; [3]): 250 [middle of 4 runs]; Population Apoptotic (%) (U2OS; [4]): 96% and 100% and 80.93% and 86.67%; Population Healthy Nuclei (%) (U2OS; [4]): 17% and 13% and 14.23% and 9.84%; Population Mitochondria Different-Phenotype (%) (U2OS; [4]): 45% and 50% and 33.33%; Population Mitotic Cells (%) (U2OS; [4]): 13.33% [middle of 4 runs]; Population Normal (%) (U2OS; [4]): 79% and 84% and 98.92% and 99.19%; Population Pyknosed Nuclei (%) (U2OS; [4]): 31% and 78.47% and 86.07%; Population Tubulin-Different-Phenotype (%) (U2OS; [4]): 64% [middle of 4 runs]; Total Cell Count (U2OS; [4]): 220 [middle of 4 runs]; Population Membrane Permeable-Phenotype (%) (HEK-293T; [5]): 0% and 1% and 7.14%; Population Mitotic Cells (%) (HEK-293T; [5]): 88.89% [middle of 4 runs]; Population Normal (%) (HEK-293T; [5]): 72% and 71% and 100%; Population Tubulin-Different-Phenotype (%) (HEK-293T; [5]): 74% [middle of 4 runs]; Total Cell Count (HEK-293T; [5]): 209 and 207 and 208 and 140; Population Fragmented Nuclei (%) (HEK-293T; [6]): 6% and 7% and 2.23% and 0.71%; Population Membrane Permeable-Phenotype (%) (HEK-293T; [6]): 0% and 2.04% and 9.09%; Population Mitotic Cells (%) (HEK-293T; [6]): 62.79% [middle of 4 runs]; Population Normal (%) (HEK-293T; [6]): 58% and 71% and 100%; Population Pyknosed Nuclei (%) (HEK-293T; [6]): 75.89% [middle of 4 runs]; Population Tubulin-Different-Phenotype (%) (HEK-293T; [6]): 60% and 72% and 75.51% and 63.64%; Total Cell Count (HEK-293T; [6]): 268 and 195 and 224 and 141; Population Apoptotic (%) (HEK-293T; [1]): 65% and 68% and 44.06% and 39.32%; Population Fragmented Nuclei (%) (HEK-293T; [1]): 9% and 2.63% and 2.94%; Population Hoechst High Intensity Objects (%) (HEK-293T; [1]): 21% and 1.72% and 0%; Population Membrane Permeable-Phenotype (%) (HEK-293T; [1]): 0% and 6.67%; Population Mitochondria Different-Phenotype (%) (HEK-293T; [1]): 89% [middle of 4 runs]; Population Mitotic Cells (%) (HEK-293T; [1]): 34% and 31% and 55.94% and 60.68%; Population Normal (%) (HEK-293T; [1]): 78% and 98.28% and 100%; Population Tubulin-Different-Phenotype (%) (HEK-293T; [1]): 67% [middle of 4 runs]; Total Cell Count (HEK-293T; [1]): 230 and 205 and 232 and 136; Population Apoptotic (%) (HEK-293T; [2]): 73% and 85% and 61.29% and 65.71%; Population Fragmented Nuclei (%) (HEK-293T; [2]): 8% and 7% and 0.96% and 1.33%; Population Membrane Permeable-Phenotype (%) (HEK-293T; [2]): 1.92% [middle of 4 runs]; Population Mitochondria Different-Phenotype (%) (HEK-293T; [2]): 92% [middle of 4 runs]; Population Mitotic Cells (%) (HEK-293T; [2]): 34.29% [middle of 4 runs]; Population Normal (%) (HEK-293T; [2]): 63% and 74% and 99.52% and 100%; Population Tubulin-Different-Phenotype (%) (HEK-293T; [2]): 70% and 80% and 96.15% and 62.5%; Total Cell Count (HEK-293T; [2]): 290 and 203 and 210 and 150; Population Apoptotic (%) (HEK-293T; [3]): 86% and 69% and 73.55% and 70.43%; Population Hoechst High Intensity Objects (%) (HEK-293T; [3]): 24% [middle of 4 runs]; Population Membrane Permeable-Phenotype (%) (HEK-293T; [3]): 0%; Population Mitochondria Different-Phenotype (%) (HEK-293T; [3]): 90% and 96% and 92% and 88.89%; Population Mitotic Cells (%) (HEK-293T; [3]): 29.57% [middle of 4 runs]; Population Normal (%) (HEK-293T; [3]): 75% and 74% and 99.03% and 100%; Population Tubulin-Different-Phenotype (%) (HEK-293T; [3]): 76% and 70% and 42.67% and 77.78%; Total Cell Count (HEK-293T; [3]): 249 and 212 and 206 and 135; Population Apoptotic (%) (HEK-293T; [4]): 86% and 87% and 92.81% and 91.73%; Population Fragmented Nuclei (%) (HEK-293T; [4]): 13% [middle of 4 runs]; Population Membrane Permeable-Phenotype (%) (HEK-293T; [4]): 1% and 0% and 1.56%; Population Mitochondria Different-Phenotype (%) (HEK-293T; [4]): 92% and 100% and 87.5%; Population Mitotic Cells (%) (HEK-293T; [4]): 13% and 12% and 7.19% and 8.27%; Population Normal (%) (HEK-293T; [4]): 59% and 65% and 99.52% and 100%; Population Tubulin-Different-Phenotype (%) (HEK-293T; [4]): 54% and 73% and 90.62% and 87.5%; Total Cell Count (HEK-293T; [4]): 223 [middle of 4 runs]
